Data taken from ChEMBL document CHEMBL1137648, “Synergistic efficacy of the combination of ST-246 with CMX001 against orthopoxviruses” (Antimicrob Agents Chemother, 2007).

Experiments:
Vaccinia virus [1] = test: Antiviral activity against Vaccinia virus Copenhagen in HFF cells assessed as reduction plaque formation after 3 days; type: functional, organism-based; settings: Orthopoxvirus vaccinia, 72 h
Vaccinia virus [2] = test: Antiviral activity against Vaccinia virus WR in HFF cells assessed as reduction plaque formation after 3 days; type: functional, organism-based; settings: Orthopoxvirus vaccinia, 72 h
Cowpox virus [3] = test: Antiviral activity against Cowpox virus Brighton in HFF cells assessed as reduction plaque formation after 3 days; type: functional, organism-based, Cowpox virus (Brighton Red); settings: 72 h
[4] = Cytotoxicity against HFF cells after 7 days by neutral red assay; type: cell-based; settings: human
Summary of the method: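 Confluent non-dividing HFF cells (2.5 x 10^4 cells/well) were exposed to a drug concentration series for 7 days at 37°C. Monolayers were then neutral red-stained, and the CC50 is the concentration cytotoxic to 50% of uninfected cells. Values are the mean of ≥2 assays ± standard deviation.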

[5] = Selectivity index, ratio CC50 for HFF cells to EC50 for Vaccinia virus Copenhagen; type: toxicity, cell-based; settings: human, read-out: Ratio CC50/EC50
Cowpox virus [6] = test: Antiviral activity against Cowpox virus Brighton infected BALB/c mouse assessed as virus-induced mean day of death at 1 mg/kg, po treated for 5 days after 6 days of viral inoculation; type: functional, Cowpox virus (Brighton Red)
Cowpox virus [7] = test: Antiviral activity against Cowpox virus Brighton infected BALB/c mouse assessed as virus-induced mean day of death at 0.3 mg/kg, po treated for 5 days after 6 days of viral inoculation; type: functional, Cowpox virus (Brighton Red)
[8] = Selectivity index, ratio CC50 for HFF cells to EC50 for Vaccinia virus WR; type: toxicity, cell-based; settings: human, read-out: Ratio CC50/EC50
[9] = Selectivity index, ratio CC50 for HFF cells to EC50 for Cowpox virus Brighton; type: toxicity, cell-based; settings: human, read-out: Ratio CC50/EC50
Cowpox virus [10] = test: Antiviral activity against Cowpox virus Brighton infected BALB/c mouse assessed as virus-induced mortality at 3 mg/kg, po treated for 5 days after 1 day of viral inoculation; type: functional, Cowpox virus (Brighton Red)
Cowpox virus [11] = test: Antiviral activity against Cowpox virus Brighton infected BALB/c mouse assessed as virus-induced mortality at 1 mg/kg, po treated for 5 days after 1 day of viral inoculation; type: functional, Cowpox virus (Brighton Red)
Cowpox virus [12] = test: Antiviral activity against Cowpox virus Brighton infected BALB/c mouse assessed as virus-induced mortality at 0.3 mg/kg, po treated for 5 days after 1 day of viral inoculation; type: functional, Cowpox virus (Brighton Red)
Cowpox virus [13] = test: Antiviral activity against Cowpox virus Brighton infected BALB/c mouse assessed as virus-induced mean day of death at 1 mg/kg, po treated for 5 days after 1 day of viral inoculation; type: functional, Cowpox virus (Brighton Red)
Cowpox virus [14] = test: Antiviral activity against Cowpox virus Brighton infected BALB/c mouse assessed as virus-induced mean day of death at 0.3 mg/kg, po treated for 5 days after 1 day of viral inoculation; type: functional, Cowpox virus (Brighton Red)
Cowpox virus [15] = test: Antiviral activity against Cowpox virus Brighton infected BALB/c mouse assessed as virus-induced mortality at 3 mg/kg, po treated for 5 days after 3 days of viral inoculation; type: functional, Cowpox virus (Brighton Red)
Cowpox virus [16] = test: Antiviral activity against Cowpox virus Brighton infected BALB/c mouse assessed as virus-induced mortality at 1 mg/kg, po treated for 5 days after 3 days of viral inoculation; type: functional, Cowpox virus (Brighton Red)
Cowpox virus [17] = test: Antiviral activity against Cowpox virus Brighton infected BALB/c mouse assessed as virus-induced mortality at 0.3 mg/kg, po treated for 5 days after 3 days of viral inoculation; type: functional, Cowpox virus (Brighton Red)
Cowpox virus [18] = test: Antiviral activity against Cowpox virus Brighton infected BALB/c mouse assessed as virus-induced mean day of death at 3 mg/kg, po treated for 5 days after 3 days of viral inoculation; type: functional, Cowpox virus (Brighton Red)
Cowpox virus [19] = test: Antiviral activity against Cowpox virus Brighton infected BALB/c mouse assessed as virus-induced mean day of death at 1 mg/kg, po treated for 5 days after 3 days of viral inoculation; type: functional, Cowpox virus (Brighton Red)
Cowpox virus [20] = test: Antiviral activity against Cowpox virus Brighton infected BALB/c mouse assessed as virus-induced mean day of death at 0.3 mg/kg, po treated for 5 days after 3 days of viral inoculation; type: functional, Cowpox virus (Brighton Red)
Cowpox virus [21] = test: Antiviral activity against Cowpox virus Brighton infected BALB/c mouse assessed as virus-induced mortality at 3 mg/kg, po treated for 5 days after 6 days of viral inoculation; type: functional, Cowpox virus (Brighton Red)
Cowpox virus [22] = test: Antiviral activity against Cowpox virus Brighton infected BALB/c mouse assessed as virus-induced mortality at 1 mg/kg, po treated for 5 days after 6 days of viral inoculation; type: functional, Cowpox virus (Brighton Red)
Cowpox virus [23] = test: Antiviral activity against Cowpox virus Brighton infected BALB/c mouse assessed as virus-induced mortality at 0.3 mg/kg, po treated for 5 days after 6 days of viral inoculation; type: functional, Cowpox virus (Brighton Red)
Cowpox virus [24] = test: Antiviral activity against Cowpox virus Brighton infected BALB/c mouse assessed as virus-induced mean day of death at 3 mg/kg, po treated for 5 days after 6 days of viral inoculation; type: functional, Cowpox virus (Brighton Red)
Cowpox virus [25] = test: Antiviral activity against Cowpox virus Brighton in HFF cells assessed as inhibition of viral replication after 7 days; type: functional, organism-based, Cowpox virus (Brighton Red); settings: 168 h
Ectromelia virus Moscow = test: Antiviral activity against Ectromelia virus Moscow in HFF cells assessed as inhibition of viral replication after 7 days; type: functional, organism-based; settings: 168 h
Cowpox virus [26] = test: Antiviral activity against Cowpox virus Brighton infected BALB/c mouse assessed as virus-induced mortality at 10 mg/kg, po treated for 5 days after 1 day of viral inoculation; type: functional, Cowpox virus (Brighton Red)
Cowpox virus [27] = test: Antiviral activity against Cowpox virus Brighton infected BALB/c mouse assessed as virus-induced mean day of death at 10 mg/kg, po treated for 5 days after 1 day of viral inoculation; type: functional, Cowpox virus (Brighton Red)
Cowpox virus [28] = test: Antiviral activity against Cowpox virus Brighton infected BALB/c mouse assessed as virus-induced mean day of death at 3 mg/kg, po treated for 5 days after 1 day of viral inoculation; type: functional, Cowpox virus (Brighton Red)
Cowpox virus [29] = test: Antiviral activity against Cowpox virus Brighton infected BALB/c mouse assessed as virus-induced mortality at 10 mg/kg, po treated for 5 days after 3 days of viral inoculation; type: functional, Cowpox virus (Brighton Red)
Cowpox virus [30] = test: Antiviral activity against Cowpox virus Brighton infected BALB/c mouse assessed as virus-induced mean day of death at 10 mg/kg, po treated for 5 days after 3 days of viral inoculation; type: functional, Cowpox virus (Brighton Red)
Cowpox virus [31] = test: Antiviral activity against Cowpox virus Brighton infected BALB/c mouse assessed as virus-induced mortality at 10 mg/kg, po treated for 5 days after 6 days of viral inoculation; type: functional, Cowpox virus (Brighton Red)
Cowpox virus [32] = test: Antiviral activity against Cowpox virus Brighton infected BALB/c mouse assessed as virus-induced mean day of death at 10 mg/kg, po treated for 5 days after 6 days of viral inoculation; type: functional, Cowpox virus (Brighton Red)
Monkeypox virus = test: Antiviral activity against Monkeypox virus in HFF cells assessed as inhibition of viral replication after 7 days; type: functional, organism-based; settings: 168 h
Camelpox virus = test: Antiviral activity against Camelpox virus in HFF cells assessed as inhibition of viral replication after 7 days; type: functional, organism-based; settings: 168 h
Vaccinia virus [33] = test: microbe, parasite or virus in culture; settings: Orthopoxvirus vaccinia, Copenhagen, HFF, 168 h
Variola virus = test: microbe, parasite or virus in culture; settings: HFF, 168 h
Cowpox virus [34] = test: Antiviral activity against Cowpox virus Brighton infected BALB/c mouse assessed as virus-induced mortality at 15 mg/kg, ip once daily for 5 days; type: functional, Cowpox virus (Brighton Red); settings: route intraperitoneal
Cowpox virus [35] = test: Antiviral activity against Cowpox virus Brighton infected BALB/c mouse assessed as virus-induced mortality at 15 mg/kg, ip treated for 5 days after 3 days of viral inoculation; type: functional, Cowpox virus (Brighton Red); settings: route intraperitoneal
Cowpox virus [36] = test: Antiviral activity against Cowpox virus Brighton infected BALB/c mouse assessed as virus-induced mortality at 15 mg/kg, ip treated for 5 days after 6 days of viral inoculation; type: functional, Cowpox virus (Brighton Red); settings: route intraperitoneal
Cowpox virus [37] = test: Antiviral activity against Cowpox virus Brighton infected BALB/c mouse assessed as virus-induced mean day of death at 15 mg/kg, ip treated for 5 days after 6 days of viral inoculation; type: functional, Cowpox virus (Brighton Red); settings: route intraperitoneal
Cowpox virus [38] = test: Antiviral activity against Cowpox virus Brighton infected BALB/c mouse assessed as virus-induced mortality at 25 mg/kg, ip treated for 5 days after 6 days of viral inoculation; type: functional, Cowpox virus (Brighton Red); settings: route intraperitoneal
Cowpox virus [39] = test: Antiviral activity against Cowpox virus Brighton infected BALB/c mouse assessed as virus-induced mortality at 5 mg/kg, ip treated for 5 days after 6 days of viral inoculation; type: functional, Cowpox virus (Brighton Red); settings: route intraperitoneal
Cowpox virus [40] = test: Antiviral activity against Cowpox virus Brighton infected BALB/c mouse assessed as virus-induced mean day of death at 25 mg/kg, ip treated for 5 days after 6 days of viral inoculation; type: functional, Cowpox virus (Brighton Red); settings: route intraperitoneal
Cowpox virus [41] = test: Antiviral activity against Cowpox virus Brighton infected BALB/c mouse assessed as virus-induced mean day of death at 5 mg/kg, ip treated for 5 days after 6 days of viral inoculation; type: functional, Cowpox virus (Brighton Red); settings: route intraperitoneal

SMILES | EC50 (Vaccinia virus [1]) [nM] | EC50 (Vaccinia virus [2]) [nM] | EC50 (Cowpox virus [3]) [nM] | CC50 at 168 h [4] [nM] | selectivity ratio [5] | Activity (Cowpox virus [6]) [days] | selectivity ratio [8] | selectivity ratio [9] | Activity (Cowpox virus [10]) [%] | Activity (Cowpox virus [11]) [%] | Activity (Cowpox virus [13]) [days] | Activity (Cowpox virus [15]) [%] | Activity (Cowpox virus [16]) [%] | Activity (Cowpox virus [18]) [days] | Activity (Cowpox virus [19]) [days] | Activity (Cowpox virus [21]) [%] | Activity (Cowpox virus [22]) [%] | Activity (Cowpox virus [24]) [days] | other results
CCCCCCCCCCCCCCCCOCCCOP(=O)(O)CO[C@H](CO)Cn1ccc(N)nc1=O [BRINCIDOFOVIR] | 140 | 130 | 240 | 42000 | 300 | 9.9 | 323 | 175 | 0 | 20 | 13.7 | 27 | 100 | 16.3 | 12 | 100 | 100 | 9.9 | Activity (Cowpox virus [7]): 10 days; Activity (Cowpox virus [12]): 73%; Activity (Cowpox virus [14]): 11.7 days; Activity (Cowpox virus [17]): 87%; Activity (Cowpox virus [20]): 12.8 days; Activity (Cowpox virus [23]): 100%
O=C(NN1C(=O)[C@@H]2[C@@H]3C=C[C@@H]([C@H]4C[C@@H]34)[C@@H]2C1=O)c1ccc(C(F)(F)F)cc1 [TECOVIRIMAT] | 50 | 100 | 480 | > 100000 | > 2000 | 9.5 | > 1000 | > 208 | 20 | 100 | 9.4 | 33 | 100 | 15.2 | 14.4 | 80 | 100 | 13.5 | EC50 (Cowpox virus [25]): ≤ 70 nM; EC50 (Ectromelia virus Moscow): ≤ 70 nM; Activity (Cowpox virus [26]): 73%; Activity (Cowpox virus [27]): 13.2 days; Activity (Cowpox virus [28]): 11.3 days; Activity (Cowpox virus [29]): 13%; Activity (Cowpox virus [30]): 15.5 days; Activity (Cowpox virus [31]): 100%; Activity (Cowpox virus [32]): 13.5 days; EC50 (Monkeypox virus): ≤ 70 nM; EC50 (Camelpox virus): ≤ 70 nM; EC50 (Vaccinia virus [33]): ≤ 70 nM; EC50 (Variola virus): ≤ 70 nM
Nc1ccn(C[C@@H](CO)OCP(=O)(O)O)c(=O)n1.O.O [CIDOFOVIR] | 29200 | 33000 | 41100 | > 317000 | > 10.9 | – | ≥ 9.6 | > 7.7 | – | – | – | – | – | – | – | – | – | – | Activity (Cowpox virus [34]): 0%; Activity (Cowpox virus [35]): 0%; Activity (Cowpox virus [36]): 60%; Activity (Cowpox virus [37]): 12.8 days; Activity (Cowpox virus [38]): 80%; Activity (Cowpox virus [39]): 93%; Activity (Cowpox virus [40]): 11.5 days; Activity (Cowpox virus [41]): 11.2 days
